ChEMBL document CHEMBL1149289, “Synthesis and antibacterial activity of new poly-S-lysine-porphyrin conjugates” (J Med Chem, 2004)

Key:
[1] = tested on: Staphylococcus aureus; experiment: Logarithmic survival of Staphylococcus aureus ATCC 25923 at 0.5 uM after 10 mins and irradiated with white light at the fluence rate of 50 mW/cm2 for 30 mins relative to control; format: functional; conditions: ATCC 25923, light or radiation study
Outline: (§1)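 Strains grown aerobically at 37 °C on brain heart agar; stationary-phase cells washed twice in PBS and adjusted to OD650 ca. 0.7 (10^8 to 10^9 cells/mL). Cells incubated with photosensitizer at various concentrations for 10 min in the dark at room temperature, then irradiated with white light at 50 mW/cm² for 30 min. Survivors counted as cfu on BHA after 16–20 h at 37 °C, expressed relative to no-photosensitizer controls. Dark controls were run without irradiation.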

[2] = Photostability after irradiation with white light at the fluence rate of 50 mW/cm2 for 30 mins; format: ADME; conditions: read-out: Stability
[3] = Photostability after irradiation with white light at the fluence rate of 50 mW/cm2 for 3 mins; format: ADME; conditions: read-out: Stability
[4] = tested on: Staphylococcus aureus; experiment: Logarithmic survival of Staphylococcus aureus ATCC 25923 at 5 uM after 10 mins and irradiated with white light at the fluence rate of 50 mW/cm2 for 30 mins relative to control; format: functional; conditions: ATCC 25923, light or radiation study; outline: as §1
[5] = tested on: Staphylococcus aureus; experiment: Drug uptake per mg of protein in Staphylococcus aureus ATCC 25923 at 5 uM after 10 mins; format: ADME, organism-based; conditions: in vivo
Outline: (§2)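 Bacterial suspensions (10^8 to 10^9 cells/mL in PBS) were incubated with porphyrin for 10 min in the dark at room temperature, then centrifuged. The pellet was digested in 2% aqueous SDS. Porphyrin was quantified by spectrofluorimetry and cell protein by modified Lowry assay (BSA standard). Uptake is given as nmol per mg cell protein.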

[6] = tested on: Staphylococcus aureus; experiment: Logarithmic survival of Staphylococcus aureus ATCC 25923 at 0.1 uM after 10 mins and irradiated with white light at the fluence rate of 50 mW/cm2 for 15 mins relative to control; format: functional; conditions: ATCC 25923, light or radiation study
Outline: (§3)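 S. aureus ATCC 25923 or MRSA 110 (PBS-washed, 10^8 to 10^9 cells/mL) were incubated with 0.1 μM photosensitizer for 10 min in the dark at room temperature. They were then irradiated with white light at 50 mW/cm² for varying times up to 30 min. Survival was read as cfu on BHA and divided by cfu of controls without photosensitizer.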

[7] = tested on: Staphylococcus aureus; experiment: Logarithmic survival of methicillin-resistant Staphylococcus aureus 110 at 5 uM after 10 mins and irradiated with white light at the fluence rate of 50 mW/cm2 for 30 mins relative to control; format: functional; conditions: light or radiation study
Outline: (§4)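 MRSA 110 grown aerobically at 37 °C on BHA. Stationary-phase cells were taken into BHI, washed twice in PBS and diluted to OD650 ~0.7 (10^8 to 10^9 cells/mL). Suspensions were held with photosensitizer for 10 min in the dark at room temperature, then given white light for 30 min. Cells were serially diluted, plated on BHA and counted after 16–20 h at 37 °C. Survival = cfu ÷ cfu of photosensitizer-free controls.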

[8] = tested on: Staphylococcus aureus; experiment: Logarithmic survival of methicillin-resistant Staphylococcus aureus 110 at 0.1 uM after 10 mins and irradiated with white light at the fluence rate of 50 mW/cm2 for 10 mins relative to control; format: functional; conditions: light or radiation study; outline: as §3
[9] = tested on: Staphylococcus aureus; experiment: Logarithmic survival of methicillin-resistant Staphylococcus aureus 110 at 0.1 uM after 10 mins and irradiated with white light at the fluence rate of 50 mW/cm2 for 1 min relative to control; format: functional; conditions: light or radiation study; outline: as §3
[10] = tested on: Staphylococcus aureus; experiment: Drug uptake per mg of protein in methicillin-resistant Staphylococcus aureus 110 at 0.5 uM after 10 mins; format: ADME, organism-based; conditions: in vivo; outline: as §2
[11] = tested on: Escherichia coli; experiment: Drug uptake per mg of protein in Escherichia coli O4 at 5 uM after 10 mins; format: ADME, organism-based; conditions: in vivo; outline: as §2
[12] = tested on: Staphylococcus aureus; experiment: Logarithmic survival of Staphylococcus aureus ATCC 25923 at 0.1 uM after 10 mins and irradiated with white light at the fluence rate of 50 mW/cm2 for 10 mins relative to control; format: functional; conditions: ATCC 25923, light or radiation study; outline: as §3
[13] = tested on: Escherichia coli; experiment: Logarithmic survival of Escherichia coli O4 at 0.5 uM after 10 mins and irradiated with white light at the fluence rate of 50 mW/cm2 for 30 mins relative to control; format: functional; conditions: O4, light or radiation study; outline: as §1
[14] = tested on: Staphylococcus aureus; experiment: Logarithmic survival of methicillin-resistant Staphylococcus aureus 110 at 0.5 uM after 10 mins and irradiated with white light at the fluence rate of 50 mW/cm2 for 30 mins relative to control; format: functional; conditions: light or radiation study; outline: as §4
[15] = Photostability after irradiation with white light at the fluence rate of 50 mW/cm2 for 10 mins; format: ADME; conditions: read-out: Stability
[16] = tested on: Staphylococcus aureus; experiment: Logarithmic survival of Staphylococcus aureus ATCC 25923 at 0.1 uM after 10 mins and irradiated with white light at the fluence rate of 50 mW/cm2 relative to control; format: functional; conditions: ATCC 25923, light or radiation study; outline: as §3
[17] = tested on: Staphylococcus aureus; experiment: Drug uptake per mg of protein in Staphylococcus aureus ATCC 25923 at 0.5 uM after 10 mins; format: ADME, organism-based; conditions: in vivo; outline: as §2
[18] = tested on: Staphylococcus aureus; experiment: Drug uptake per mg of protein in methicillin-resistant Staphylococcus aureus 110 at 10 uM after 10 mins; format: ADME, organism-based; conditions: in vivo; outline: as §2
[19] = tested on: Staphylococcus aureus; experiment: Antibacterial activity against Staphylococcus aureus ATCC 25923 measured as 4 log decrease in survival; format: functional; outline: as §1
[20] = tested on: Staphylococcus aureus; experiment: Logarithmic survival of Staphylococcus aureus ATCC 25923 at 1 uM after 10 mins and irradiated with white light at the fluence rate of 50 mW/cm2 for 30 mins relative to control; format: functional; conditions: ATCC 25923, light or radiation study; outline: as §1
[21] = tested on: Staphylococcus aureus; experiment: Logarithmic survival of methicillin-resistant Staphylococcus aureus 110 at 0.1 uM after 10 mins and irradiated with white light at the fluence rate of 50 mW/cm2 for 20 mins relative to control; format: functional; conditions: light or radiation study; outline: as §3
[22] = tested on: Staphylococcus aureus; experiment: Logarithmic survival of Staphylococcus aureus ATCC 25923 at 0.1 uM after 10 mins and irradiated with white light at the fluence rate of 50 mW/cm2 for 30 mins relative to control; format: functional; conditions: ATCC 25923, light or radiation study; outline: as §3
[23] = tested on: Escherichia coli; experiment: Logarithmic survival of Escherichia coli O4 at 0.1 uM after 10 mins and irradiated with white light at the fluence rate of 50 mW/cm2 for 30 mins relative to control; format: functional; conditions: O4, light or radiation study; outline: as §1
[24] = tested on: Staphylococcus aureus; experiment: Logarithmic survival of methicillin-resistant Staphylococcus aureus 110 at 0.1 uM after 10 mins and irradiated with white light at the fluence rate of 50 mW/cm2 for 2.5 mins relative to control; format: functional; conditions: light or radiation study; outline: as §3
[25] = tested on: Staphylococcus aureus; experiment: Logarithmic survival of Staphylococcus aureus ATCC 25923 at 0.25 uM after 10 mins and irradiated with white light at the fluence rate of 50 mW/cm2 for 30 mins relative to control; format: functional; conditions: ATCC 25923, light or radiation study; outline: as §1
[26] = tested on: Staphylococcus aureus; experiment: Antibacterial activity against methicillin-resistant Staphylococcus aureus 110 measured as 4 log decrease in survival; format: functional; outline: as §1
[27] = Photostability after irradiation with white light at the fluence rate of 50 mW/cm2 for 20 mins; format: ADME; conditions: read-out: Stability
[28] = tested on: Staphylococcus aureus; experiment: Logarithmic survival of Staphylococcus aureus ATCC 25923 at 0.1 uM after 10 mins and irradiated with white light at the fluence rate of 50 mW/cm2 for 5 mins relative to control; format: functional; conditions: ATCC 25923, light or radiation study; outline: as §3
[29] = tested on: Staphylococcus aureus; experiment: Drug uptake per mg of protein in Staphylococcus aureus ATCC 25923 at 2.5 uM after 10 mins; format: ADME, organism-based; conditions: in vivo; outline: as §2
[30] = tested on: Staphylococcus aureus; experiment: Logarithmic survival of methicillin-resistant Staphylococcus aureus 110 at 0.1 uM after 10 mins and irradiated with white light at the fluence rate of 50 mW/cm2 for 15 mins relative to control; format: functional; conditions: light or radiation study; outline: as §3

C[n+]1ccc(-c2c3nc(c(-c4cc[n+](C)cc4)c4ccc([nH]4)c(-c4cc[n+](C)cc4)c4nc(c(-c5ccc(C(=O)O)cc5)c5ccc2[nH]5)C=C4)C=C3)cc1.[I-].[I-].[I-]
survival at 0.5 µM [1]: -0.42
remaining at 0.5 h [2]: 67%
remaining at 0.05 h [3]: 86%
survival at 5 µM [4]: -3.06%
Drug uptake [5]: 9.97 nmol/mg
survival at 0.1 µM [6]: -1.17
survival at 5 µM [7]: -2.29
survival at 0.1 µM [8]: 1.7
survival at 0.1 µM [9]: 1.96
Drug uptake [10]: 2.08 nmol/mg
Drug uptake [11]: 4.35 nmol/mg
survival at 0.1 µM [12]: -0.42
survival at 0.5 µM [13]: 1.52
survival at 0.5 µM [14]: 1.33%
remaining at 10 min [15]: 77%
survival at 0.1 µM [16]: 0.82
Drug uptake [17]: 1.88 nmol/mg
Drug uptake [18]: 18 nmol/mg
Activity [19]: 2.5 µM
survival at 1 µM [20]: -1.32%
survival at 0.1 µM [21]: 1.79
survival at 0.1 µM [22]: 1.87
survival at 0.1 µM [23]: 1.57
survival at 0.1 µM [24]: 1.84
survival at 0.25 µM [25]: 1.56
Activity [26]: 2.5 µM
remaining at 20 min [27]: 72%
survival at 0.1 µM [28]: -0.28
Drug uptake [29]: 7.77 nmol/mg
survival at 0.1 µM [30]: 1.82

O=C(O)c1ccc(-c2c3nc(c(-c4ccncc4)c4ccc([nH]4)c(-c4ccncc4)c4nc(c(-c5ccncc5)c5ccc2[nH]5)C=C4)C=C3)cc1 [PORPHIRIN]
survival at 0.5 µM [1]: -2.39
remaining at 0.5 h [2]: 85%
remaining at 0.05 h [3]: 97%
survival at 5 µM [4]: -3.73%
Drug uptake [5]: 81.4 nmol/mg
survival at 0.1 µM [6]: -2.48
survival at 5 µM [7]: -3.07
survival at 0.1 µM [8]: 0.98
survival at 0.1 µM [9]: 1.83
Drug uptake [10]: 5.5 nmol/mg
Drug uptake [11]: 85.6 nmol/mg
survival at 0.1 µM [12]: -2.07
survival at 0.5 µM [13]: 1.46
survival at 0.5 µM [14]: -1.58%
remaining at 10 min [15]: 94%
survival at 0.1 µM [16]: 1.91
Drug uptake [17]: 3.15 nmol/mg
Drug uptake [18]: 342 nmol/mg
Activity [19]: 0.25 µM
survival at 1 µM [20]: -2.7%
survival at 0.1 µM [21]: -0.6
survival at 0.1 µM [22]: -1.7
survival at 0.1 µM [23]: 2
survival at 0.1 µM [24]: 1.8
survival at 0.25 µM [25]: -1.9
Activity [26]: 1 µM
remaining at 20 min [27]: 90%
survival at 0.1 µM [28]: -0.85
Drug uptake [29]: 32.1 nmol/mg
survival at 0.1 µM [30]: 0.26
